# Hits are enriched below; roughly 3.5% of the tested compounds scored in any of these assays.
# MrgX1 allo act = allosterically activates human MrgX1 receptor signaling; AID 588675; MrgX1-HEK293, Fluo-4 calcium flux, FDSS; hits give high values; 310,000 compounds, 0.63% hits; Q96LB2; B-score at 10 µM;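 active = plate-corrected calcium response at least 3 library SD above typical, normal starting fluorescence, not activating the receptor alone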;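 also: compound read alongside a low EC10 to EC30 dose of BAM8-22 agonist; peak minus trough fluorescence over baseline measured at the second addition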
# Target sequence (Q96LB2 whole entry, looked up): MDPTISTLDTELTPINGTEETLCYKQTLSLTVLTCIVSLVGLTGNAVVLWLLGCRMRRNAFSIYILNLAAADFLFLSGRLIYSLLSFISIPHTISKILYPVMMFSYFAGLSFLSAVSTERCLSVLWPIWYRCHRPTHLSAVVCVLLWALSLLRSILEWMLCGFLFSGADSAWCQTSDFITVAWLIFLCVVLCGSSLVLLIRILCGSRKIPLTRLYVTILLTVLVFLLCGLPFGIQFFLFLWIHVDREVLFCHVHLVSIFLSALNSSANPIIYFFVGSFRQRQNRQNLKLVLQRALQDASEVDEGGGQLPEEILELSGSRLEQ
# MrgX1 agonist = agonists of human MrgX1 receptor | MrgX1-HEK293 cells, Fluo-4 calcium fluorescence, agonist mode; hits give high values | B-score at 10 µM | 310,000 compounds, 0.44% hits;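 active = calcium response B-score plate-corrected fluorescence ratio at least 3 library SD, with starting fluorescence B-score inside 5 SD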
#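 Assay system: stable human MrgX1 HEK293 cell line. Quantity: 15,000 cells per well. Schedule: cells plated overnight, dye loaded 0.5 h 37 °C, 0.5 h room temperature. Detection: Fluo-4 NW calcium-flux fluorescence, kinetic read. Read-out basis: peak-minus-minimum fluorescence over baseline, converted to B scores. Control set: positive and negative control wells on each plate.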
# RGS4 inh = inhibitors of human RGS4 | B-score at 10 µM | HEK293 M3R/RGS4 inducible, Fluo-4 calcium flux; hits give high values; triggered by carbachol at its EC20 | AID 463165 | 310,000 compounds, 0.45% hits | P49798;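 active = B-score, a plate-corrected calcium signal, over three deviations above library mean, with baseline fluorescence within five deviations of library mean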;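 also: RGS4 expression induced by doxycycline in cells with stable M3 receptor; B-score is computed from the integrated fluorescence ratio over baseline after carbachol; higher B-score means a larger calcium signal and so more RGS4 inhibition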
# Target sequence (P49798 whole entry, looked up): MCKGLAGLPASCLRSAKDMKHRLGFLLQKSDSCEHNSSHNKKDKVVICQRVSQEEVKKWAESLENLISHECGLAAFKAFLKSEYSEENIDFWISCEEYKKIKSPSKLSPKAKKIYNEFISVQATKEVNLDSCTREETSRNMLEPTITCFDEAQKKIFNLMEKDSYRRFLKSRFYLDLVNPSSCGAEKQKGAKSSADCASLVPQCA
# MrgX1 antagonist = blocks BAM8-22 activation of human MrgX1 receptor | MRGX1-HEK293 calcium flux, Fluo-4, BAM8-22 antagonism; hits give low values | B-score at 10 µM | 310,000 compounds, 1.3% hits;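 active = calcium-response B-score plate-corrected more than 3 library SD below zero, starting fluorescence within 5 deviations, no agonist response on first addition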;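 also: peak minus trough fluorescence over baseline after final BAM8-22 challenge near maximal dose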
# RGS4 pot = RGS4 potentiation or activation; 310,000 compounds, 0.92% hits; B-score at 10 µM; AID 463111; HEK293 M3R/inducible RGS4, carbachol calcium flux Fluo4; hits give low values;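 active = B-score of the integrated calcium signal more than 4 SD below the library mean, with starting fluorescence not abnormally high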;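 also: negative B-score means reduced calcium response which marks RGS4 activation or potentiation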
#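 System: HEK293 FlpIn-TREx cells, stable M3R, doxycycline-inducible RGS4. Timing: overnight RGS4 induction, 30 min dye load 37 °C, 20 min compound RT. Also added: carbachol, ECmax concentration. Measured by: Fluo4 fluorescence kinetic imaging of calcium. Evaluation: integrated calcium ratio converted to B score.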
# A number is an active result; . = inactive; / = not tested or not shown.
SMILES,MrgX1 allo act,MrgX1 agonist,RGS4 inh,MrgX1 antagonist,RGS4 pot
CCc1ccc(CNc2ccc3c(c2)ncn3C(C)(C)C)cc1,.,.,.,.,.
Cc1nn(Cc2ccccc2Cl)c2sc(C(=O)Nc3nccs3)cc12,.,.,.,.,.
O=C(NCCS(=O)(=O)N1CCN(c2cccc(Cl)c2)CC1)c1ccc2c(c1)OCO2,.,.,.,.,.
CC1CCCCN1C(=O)c1c([N+](=O)[O-])cnn1C (stereo not given),.,.,.,-9.2,.
COc1ccccc1C(=O)NC(CCSC)C(=O)OC(C)C(N)=O (stereo not given),12,.,.,.,.
CC12CN(NC(=O)c3ccccc3F)C3(C#N)CC1CCC23C (stereo not given),.,.,.,.,.
Oc1ccc(N=Nc2cccc(Cl)c2)cc1C=Nc1ccc(N2CCOCC2)cc1,/,/,8.7,/,.
C#CCOCCOCCOCCNc1nc(N2CCN(C(=O)CCCCCCCCCCNC(=O)[C@H](CCCCN)n3cc(CCO)nn3)CC2)nc(N2CCN(C(=O)CCCCCCCCCCNC(=O)[C@H](CCCCN)n3cc(C[C@@H](C)CC)nn3)CC2)n1,.,83,/,.,/
CC(=O)c1cc(NC(=O)c2ccc(Cl)cc2)c(=O)oc1/C=C/N(C)C,.,38,.,.,.
Cn1cc(C(=O)C(=O)NC2CCCCC2)c2ccccc21,.,.,.,.,.
CCOc1cccc(CNCCO)c1OCc1ccc(Cl)cc1Cl,.,.,.,.,.
CCN(CC)S(=O)(=O)c1ccc(OC(C)C)c(NC(=O)c2c3c(nc4ccccc24)CCN(Cc2ccccc2)C3)c1,.,.,.,-5,.
C#CCOCCOCCOCCNc1nc(N2CCN(C(=O)CCCCCCCCCCNC(=O)Cn3cc(CCCCCN)nn3)CC2)nc(N2CCN(C(=O)CCCCCCCCCCNC(=O)[C@H]([C@@H](C)CC)n3cc(CCCCN=C(N)N)nn3)CC2)n1,.,116,/,.,/
C=CCN(C(=O)c1csnn1)C(C(=O)NC1CCCC1)c1ccccc1F (stereo not given),.,.,.,.,.
N#C/C(=C\c1ccc(-c2ccc(C(=O)O)cc2)o1)C(=O)Nc1ccc(F)cc1,.,.,.,-4.6,.
O=C(O)COc1ccc(/C=N/NC(=O)C(O)(c2ccccc2)c2ccccc2)cc1,.,.,.,.,.
Cc1ccc(Cn2c(-c3nonc3N)nc3ccccc32)cc1,.,.,.,.,.
C/C(=N/NC(=O)c1ccc(C(C)(C)C)cc1)c1ccccn1,.,.,8.54,.,.
Cc1cc2c(n1-c1ccc(C(=O)O)cc1)CCCCC2,.,.,.,.,.
CCn1ccnc1CN(C)C(=O)c1cc(COc2ccccc2SC)on1,.,.,.,.,-7.59
O=C(C1=C[C@H](c2csc3ccccc23)C[C@H](OCc2ccc(CO)cc2)O1)N1CCCCCCC1,.,.,.,.,.
CC(/C=C1\NC(=S)NC1=O)=C\c1ccccc1,.,.,.,-5.1,.
CC(=O)OCc1c(C)cc(C)c(/C=C(/C#N)C(N)=O)c1C,.,.,.,.,.
O=C(CN1CCN(C/C=C/c2ccccc2)CC1)NCc1ccccc1,.,.,.,.,.
CCC(NC(C)C)C(O)c1ccc(O)c(O)c1 (stereo not given),.,27,.,.,.
SMILES,MrgX1 allo act,MrgX1 agonist,RGS4 inh,MrgX1 antagonist,RGS4 pot
COCCSc1ccccc1C(=O)Nc1cc([N+](=O)[O-])ccc1OC,.,.,.,.,.
COc1ccc(/C(=C/c2ccc(OC(F)F)c(OC)c2)C(=O)O)cc1OC,.,.,.,-5.8,.
C[n+]1c2n(c3ccccc31)N=C(c1ccc(-c3ccccc3)cc1)CS2,.,.,.,-6.5,.
Cc1ccc(/C=N/NC(=O)Cc2cccn2C)cc1,6.7,.,.,.,.
COc1ccc(N2CCN(C(=O)NCc3ccc(C)cc3)CC2)cc1,.,.,.,.,.
CC(Oc1cccc2cccnc12)C(=O)N/N=C/c1ccccc1 (stereo not given),.,.,.,.,.
N#C/C(=C/c1ccc(F)cc1)C(N)=S,.,28,.,.,.
N/C(=N\OC(=O)C1CCCCC1)c1ccncc1,.,.,.,-4.5,.
COc1cccc(N2C(=NC(=O)C3CCCCC3)SC3CS(=O)(=O)CC32)c1 (stereo not given),.,.,.,.,.
CS(=O)(=O)c1ccc(C(=O)OC2CCOC2=O)cc1[N+](=O)[O-] (stereo not given),.,.,.,.,.
CC(=O)OCCCN(C)CC/C=C1/c2ccccc2CSc2ccccc21,.,.,.,.,-7.9
COc1cccc(CN(C)C(=O)COc2ccc(C(=O)c3ccc(Cl)cc3)cc2)c1OC,.,.,.,.,.
C=CC[n+]1c(-c2ccc(OC)c(OC)c2)csc1NNC(=O)Nc1ccccc1,.,.,.,-4.6,.
Cc1c(C(=O)O)sc2nc3n(c(=O)c12)CCCCC3,.,.,.,.,.
CC(=O)N1CCN(C(c2ccccc2)c2ccccc2)CC1,.,.,.,.,.
Cc1ccc(C)c(NC(=S)NC(NC(=O)N(C)C)C(Cl)(Cl)Cl)c1 (stereo not given),.,.,.,.,.
O=C(NCc1ccccc1)c1sc(=S)n2c1[nH]c(=O)c1ccccc12,.,50.9,.,.,.
O=C(NC(=S)NNC(=O)c1ccccc1[N+](=O)[O-])c1ccccc1,9.73,.,.,.,.
CCC(=O)Nc1cccc(C(=O)/C=C/c2ccc(F)cc2)c1,.,29,.,.,.
COc1ccc(CCNC(=O)c2ccc3nc(-c4ccco4)c(-c4ccco4)nc3c2)cc1OC,.,.,/,-4.6,/
CCCc1cc(-c2[nH]ncc2-c2ccc3c(c2)OCCCO3)c(O)cc1O,.,.,.,.,-7.93
CN(C)c1cc2c(cc1NS(=O)(=O)c1ccccc1)n(C)c(=O)n2C,.,.,.,.,.
CCOC(=O)N1CCN(S(=O)(=O)c2cc(Br)cnc2N)CC1,.,.,.,.,-7.44
Cc1ccc2nc(N(CCCN(C)C)C(=O)c3cc(-c4cccs4)nc4ccccc34)sc2c1,.,.,.,.,-7.8
CC1(C)CC(=O)C(C(C2=C(O)CC(C)(C)CC2=O)c2ccc([N+](=O)[O-])cc2)C(=O)C1 (stereo not given),.,.,.,.,.
SMILES,MrgX1 allo act,MrgX1 agonist,RGS4 inh,MrgX1 antagonist,RGS4 pot
COc1ccc(N(CC(=O)NC2CC2)S(=O)(=O)c2ccccc2)cc1,.,.,.,.,.
COc1ccc(C(=O)OCCc2sc[n+](CC(=O)c3ccccc3)c2C)cc1,.,.,.,.,-10.8
COc1cc2c(cc1OC)CN(c1nc(-c3cccnc3)nc3ccccc13)CC2,.,.,.,.,-7.5
CC(=O)NC(N(C#N)c1nc(Cl)nc(N(C)C)n1)C(Cl)(Cl)Cl (stereo not given),.,.,.,.,.
O=C(NC1CCCC1)c1sc(=S)n2c1[nH]c(=O)c1ccccc12,.,60,.,.,.
C=CCSc1nc(N)c(C(=O)Nc2ccccc2)cc1C#N,.,.,.,.,.
CCOc1ccc(NC(=O)CSc2nnc(C)n2CC)cc1,.,.,.,.,.
Cc1c(CCOC(=O)c2ccccc2)sc[n+]1Cc1ccccc1,.,.,.,.,-10
